Data published in ChEMBL document CHEMBL1144558, “Potent anticancer activities of novel aminophenol analogues against various cancer cell lines” (2007).
Calls of active or inactive are those of the source. The rule behind the calls is not given here.

What was measured:
[1] = system: DU-145; test: Growth inhibition of human DU145 cells at 4 uM after 68 hrs relative to control; assay type: functional; settings: DU-145, 68 h
How it was run: (§1)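 Adherent cells trypsinized, seeded at 0.5 × 10^4 cells/ml in RPMI 1640 with 10% FBS (maintenance medium also 10 mM HEPES pH 7.3), 37 °C, 5% CO2. Compound (4 µM) added after 1 day; 68 h exposure. Viable cells by MTT; % net growth = (treated − initial absorbance)/(control − initial absorbance) × 100. Mean of ≥3 (MCF-7 lines) or ≥4 (DU-145, HepG2) measurements.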

[2] = system: HepG2; test: Growth inhibition of human HepG2 cells at 4 uM after 68 hrs relative to control; assay type: functional; settings: HepG2, 68 h; how it was run: as §1
[3] = system: MCF7; test: Growth inhibition of human estrogen receptor deficient adriamycin-resistant MCF7 cells at 4 uM after 68 hrs relative to control; assay type: functional; settings: MCF7, 68 h; how it was run: as §1
[4] = system: HL-60; test: Induction of apoptosis in human HL60 cells assessed as DNA fragmentation at 4 uM after 20 hrs; assay type: functional, cell-based
How it was run: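 Cells at 2 × 10^5 cells/ml in RPMI/10% FBS treated 20 h with 4 µM compound (DMSO control). Washed in PBS pH 7.2, lysed with proteinase K, RNase A and 1% SDS at 37 °C for 30 min, then NaI/isopropanol DNA extraction at 60 °C. DNA run on 2% agarose gel, stained with ethidium bromide, scored for ladder.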

[5] = system: MCF7; test: Growth inhibition of human estrogen receptor expressing MCF7 cells at 4 uM after 68 hrs relative to control; assay type: functional; settings: MCF7, 68 h; how it was run: as §1
[6] = system: HL-60; test: Growth inhibition of human HL60 cells at 4 uM after 72 hrs relative to control; assay type: functional; settings: HL-60, 72 h

Structure (SMILES)	inhibition at 4 µM [1] [%]	inhibition at 4 µM [2] [%]	inhibition at 4 µM [3] [%]	Activity [4]	inhibition at 4 µM [5] [%]	inhibition at 4 µM [6] [%]
CCCCCCCCCCCCNc1ccc(O)cc1	73	13	100	Active	66	72
CCCCCCCCCCNc1ccc(O)cc1	66	17	100	Active	57	66
CCCCCCCCCC(=O)Nc1ccc(O)cc1	51	26	23	–	30	6
CC1=C(/C=C/C(C)=C/C=C/C(C)=C/C(=O)Nc2ccc(O)cc2)C(C)(C)CCC1 [FENRETINIDE]	41	27	60	–	62	55
CC1=C(/C=C/C(C)=C/C=C/C(C)=C/C(=O)O)C(C)(C)CCC1 [TRETINOIN]	46	13	12	–	74	42
CCCCCCCCCCCC(=O)Nc1ccc(O)cc1	41	22	21	–	22	6
